# A selection: hits, their analogues and other compounds. The true share with any hit is near 1.5%.
# FLuc inh counter: Photinus pyralis luciferase inhibition counter-screen. P08659. ATPLite firefly luciferase biochemical luminescence, 10 min. inhibition, % at 10 µM. 200,000 compounds, 1.5% hits;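 active = inhibition above about 50% when tested at 10 µM, limit read from the data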
# Target sequence (P08659 whole entry, looked up): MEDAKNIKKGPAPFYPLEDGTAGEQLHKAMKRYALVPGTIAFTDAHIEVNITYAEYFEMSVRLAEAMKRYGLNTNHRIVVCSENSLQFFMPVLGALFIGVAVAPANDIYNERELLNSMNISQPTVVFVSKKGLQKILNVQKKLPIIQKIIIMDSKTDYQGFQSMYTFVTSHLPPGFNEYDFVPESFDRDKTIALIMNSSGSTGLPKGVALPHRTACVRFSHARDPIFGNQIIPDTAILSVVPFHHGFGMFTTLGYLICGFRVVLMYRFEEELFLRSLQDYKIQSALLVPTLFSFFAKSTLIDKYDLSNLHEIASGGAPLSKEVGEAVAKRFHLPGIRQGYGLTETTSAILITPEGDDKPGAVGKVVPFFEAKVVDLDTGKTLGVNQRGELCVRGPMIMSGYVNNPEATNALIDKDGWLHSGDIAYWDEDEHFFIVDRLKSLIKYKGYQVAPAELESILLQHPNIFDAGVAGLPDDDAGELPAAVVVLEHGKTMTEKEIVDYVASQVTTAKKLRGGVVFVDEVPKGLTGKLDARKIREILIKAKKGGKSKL
# C8 TRAIL sens: caspase-8 TRAIL sensitization | NB7+C8 cells + TRAIL, ATPlite viability luminescence | inhibition (viability loss, TRAIL sensitization), % at 10 µM | 360,000 compounds, 1% hits;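 active = compounds causing at least 50% loss of cell viability in the single-dose screen, relative to plate controls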
# FLuc stim CS: firefly luciferase counter-screen for stimulation assays. P08659. ATPlite luciferase biochemical, luminescence, 10 min; 0 = ATP-free wells, 1 = DMSO control. activation factor at 10 µM. 200,000 tested, under 10 active;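 active = luciferase activation factor, scaled between plate controls, of at least 2 with compound at 10 µM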
#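 System: cell-free luciferase reagent; medium: PBS as buffer for the ATP substrate; doses: test compounds dosed from 2 mM stocks in 100% DMSO; incubation: 10 min, room temperature; measured by: luminescence from luciferase reaction; read-out: luciferase activation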
# PPC-1+TRAIL kill: PPC-1 cancer cell killing with TRAIL present; PPC-1 cells + TRAIL, ATPLite viability luminescence; cell killing (% activity), % at 4 µM or 5 µM; 220,000 compounds, 0.41% hits; AID 1443;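 active = cell killing above 50% in the first pass at 4 µM, then a duplicate retest at 5 µM averaging 50% or more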
# A number is an active result; - = inactive; . = not tested or not shown.
SMILES,FLuc inh counter,C8 TRAIL sens,FLuc stim CS,PPC-1+TRAIL kill
O=C(c1cccs1)N1CCCC(c2nc3c(nnn3Cc3ccccc3Cl)c(=O)[nH]2)C1 (configuration not stated),.,-,.,.
O=C(Nc1nc2ccccc2[nH]1)c1ccc([N+](=O)[O-])cc1,51,51,-,-
CN=c1scc(-c2cccs2)n1/N=C/c1ccc(O)c(O)c1O,98,91,-,-
O=C(NCC1CCCO1)C1CC(c2ccc(Cl)c(Cl)c2)=NO1 (configuration not stated),-,-,-,-
COc1ccc2nc(C)cc(Nc3ccc(N4CCN(C)CC4)cc3)c2c1,.,49,.,.
CCC1(c2ccc(F)cc2)NC(=O)N(CC(=O)Nc2cccc(S(=O)(=O)N3CCOCC3)c2)C1=O (configuration not stated),.,-,.,.
CCCCCCOC(=O)CC1CC(C(C)=O)C1(C)C (configuration not stated),.,-,.,.
C=C1C(=O)CC2=C1[C@](Cc1ccc(F)cc1)(C(=O)OC)N(C(=O)c1ccccc1)C2,.,-,.,.
COc1cccc(-n2nc(C(C)=O)c(C#N)c2-c2ccco2)c1,-,-,-,-
CCOc1ccc(/C=C/C(=O)Oc2ccccc2)cc1,.,-,.,.
N/C(=N\OC(=O)C12CC3CC(CC(C3)C1)C2)c1ccccc1,65,60,-,-
O=C(CCCc1ccccc1)N1CCc2ccccc21,52,-,-,-
O=C(CCN1N=C(c2ccccc2)CCC1=O)NCC1CCCO1 (configuration not stated),.,-,.,.
COC(=O)C1C(=O)c2c([nH]c(C(=O)OCC3CCCO3)c2C)CC1C (configuration not stated),54,-,-,-
Cc1ccccc1-c1nc2cc(N)ccc2o1,55,-,-,-
Fc1ccc(/C=N/NC2=Nc3cccc4cccc2c34)cc1,58,-,-,-
O=[N+]([O-])c1ccc(Sc2ccncn2)c([N+](=O)[O-])c1,.,53,.,.
O=C(Nc1cccc(O)c1)c1cc(-c2ccc3c(c2)OCO3)on1,.,92,.,.
C/C(=N\NC(=O)c1cccc(N/N=C(\C)c2cc(O)ccc2O)c1)c1cc(O)ccc1O,-,55,-,-
O=C1CCCC[C@@H](O)[C@H](O)C[C@H](c2ccccc2)O1,.,-,.,.
CCN(CC)CCCNC(=O)Cn1nc([N+](=O)[O-])c(Cl)c1C,-,-,-,-
CCCCCCCCCCCCCCCC[n+]1cccc(C(=O)N(CC)CC)c1,-,-,-,-
COC(=O)c1c(NC(=O)c2ccccc2)sc2c1CC(C)(C)NC2(C)C,-,-,-,-
CN(C)CCCNC(=O)c1ccc(-c2nc(-c3ccc(Cl)cc3)cs2)cc1,-,90,-,-
O=C(CSc1nnc(Cc2ccccc2)o1)c1ccccc1,-,-,-,.
SMILES,FLuc inh counter,C8 TRAIL sens,FLuc stim CS,PPC-1+TRAIL kill
Cc1cccc(C(=O)O/N=C(\N)c2ccc(Br)cc2)c1,-,-,-,-
COc1ccc(S(=O)(=O)Nc2cccc3c2O[C@H](CN(C)CC2CCCCC2)[C@@H](C)CN([C@H](C)CO)C3=O)cc1,.,-,.,.
Cc1ccc(C(=O)c2no[n+]([O-])c2C(=O)c2ccc(C)cc2)cc1,-,93,-,-
CCn1ccc(C(=O)Oc2ccc(C(C)C)cc2)n1,62,-,-,-
CCCNC(=O)c1noc2c1CCc1cc(OC)ccc1-2,78,-,-,-
NC(CCc1ccccc1)c1csc(NC(=O)NCCc2ccccc2)n1 (configuration not stated),.,-,.,.
CC(C)c1ccc2oc(-c3cc(N)ccc3O)nc2c1,93,66,-,-
Cc1ccc(/C=[N+](\[O-])c2ccc(N(C)C)cc2)c2nsnc12,72,-,-,-
Cc1ccc(CONC(=O)c2ccccc2)cc1,.,-,.,-
COc1ccc(-n2nc3cc(C)c(NC(=O)C(C)C)cc3n2)cc1,-,.,-,-
CCC1=NN(C(=O)c2cccc(Br)c2)C(O)(c2ccc(Br)cc2)C1 (configuration not stated),-,49,-,-
C=CCNC(=O)c1sc(-c2ccccc2)nc1C,-,-,-,-
CCOc1ccccc1NC(=O)c1nc(S(=O)(=O)Cc2ccccc2)ncc1Cl,.,96,.,.
COc1ccc(NC(=S)NCc2ccccc2)c(OC)c1,.,-,.,.
O=C(COC(=O)CNC(=O)c1ccco1)NCc1ccc(F)cc1,-,-,-,-
Cc1cc2ncc(-c3cccs3)nc2cc1C,.,69,.,.
Cc1ccc(-c2cnc3c(Cl)c(C)nn3c2)cc1,58,-,-,-
O=C1c2ccc3c4c(ccc(c24)C(=O)N1c1cccc(O)c1)C(=O)N(c1cccc(O)c1)C3=O,.,49,.,-
COc1cc2cncc(Cc3ccc(Cl)cc3)c2cc1OC,.,-,.,.
O=C(NCc1cccs1)c1cc(-c2ccc(O)cc2)on1,.,-,.,-
O=C(N/N=C/c1ccc2cccnc2c1)c1ccco1,88,61,-,-
Cc1ccc(OCC(=O)Nc2sc3c(c2C#N)CC(C)(C)NC3(C)C)cc1,-,-,-,-

# Screening data deposited in PubChem by Sanford-Burnham Center for Chemical Genomics.
